Source: ChEMBL document CHEMBL2311305, “Antiproliferative potency of novel benzofuran-2-carboxamides on tumour cell lines: cell death mechanisms and determination of crystal structure” (Eur J Med Chem, 2013)

Columns and labels:
[1] = test system: HeLa; assay: Cytotoxicity against human HeLa cells after 72 hrs by MTT assay; type: functional, cell-based
In short: (§1)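 Cells seeded at 3000-6000 per well on day 0, according to cell line doubling time. Compound added in five 10-fold dilutions, 72-h incubation, then MTT colorimetric read-out. Absorbances converted to percentage growth by NCI formulae. IC50 obtained by linear regression between the concentrations bracketing PG 50; ">100" assigned when no concentration reaches it. Quadruplicate points, three independent experiments.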

[2] = test system: MIA PaCa-2; assay: Cytotoxicity against human MIAPaCa2 cells after 72 hrs by MTT assay; type: functional, cell-based; in short: as §1
[3] = test system: WI-38; assay: Cytotoxicity against human WI38 cells after 72 hrs by MTT assay; type: cell-based; in short: as §1
[4] = test system: SW-620; assay: Cytotoxicity against human SW620 cells after 72 hrs by MTT assay; type: functional, cell-based; in short: as §1
[5] = test system: MCF7; assay: Cytotoxicity against human MCF7 cells after 72 hrs by MTT assay; type: functional, cell-based; in short: as §1
[6] = test system: SK-BR-3; assay: Cytotoxicity against human SKBR3 cells after 72 hrs by MTT assay; type: functional, cell-based; details: SK-BR-3, 72 h; in short: as §1

Compound	IC50 ([1]; Homo sapiens, HeLa, 72 h)	IC50 ([2]; Homo sapiens, MIA PaCa-2, 72 h)	IC50 ([3]; Homo sapiens, WI-38, 72 h)	IC50 ([4]; Homo sapiens, SW-620, 72 h)	IC50 ([5]; Homo sapiens, MCF7, 72 h)	IC50 [6]	IC50 ([1]; hela)	IC50 ([2]; mia paca-2)	IC50 ([3]; wi-38)	IC50 ([4]; sw-620)	IC50 ([5]; mcf7)
O=C(Nc1ccc([N+](=O)[O-])cc1)c1cc2ccccc2o1	11.4 µM	26.6 µM	47.6 µM	27.9 µM	4.9 µM	> 100 µM					
O=C(Nc1nc2ccc([N+](=O)[O-])cc2[nH]1)c1cc2ccccc2o1	9.2 µM	9.3 µM	8.6 µM	6.9 µM	5.2 µM	> 100 µM					
O=C(Nc1ccc([N+](=O)[O-])cn1)c1cc2ccccc2o1	42.4 µM	73.1 µM	37.8 µM	76.5 µM	82.8 µM	> 100 µM					
O=C(Nc1nc2ccc([N+](=O)[O-])cc2s1)c1cc2ccccc2o1	17.5 µM	> 100 µM	72.9 µM	> 100 µM	63.9 µM	> 100 µM					
CN(C)c1ccc(NC(=O)c2cc3ccccc3o2)cc1 [listing 1 of 2 here]							83.7 µM	> 100 µM	> 100 µM	86 µM	35.6 µM
O=C(Nc1ccc(C2=NCCN2)cn1)c1cc2ccccc2o1	71.9 µM	> 100 µM	68.7 µM	67.1 µM	> 100 µM	> 100 µM					
CN(C)c1ccc(NC(=O)c2cc3ccccc3o2)cc1 [listing 2 of 2 here]	49.1 µM		81.2 µM	54.2 µM		> 100 µM		49.6 µM			8.5 µM
